Data on three molecules can be found in ChEMBL document CHEMBL1909621, “Synthesis and biological evaluation of novel nitrogen- and sulfur-containing hetero-1,4-naphthoquinones as potent antifungal and antibacterial agents” (2011).

SMILES strings stand for the structures. ≈ marks a conversion by molar mass, not a printed value. Calls of active or inactive are those of the source. The rule behind the calls is not given here.

Holding throughout (type): functional
Test [1] deals with Yamadazyma tenuis. Put plainly: Antifungal activity against Candida tenuis VKM Y-70 at 0.1% after 48 to 72 hrs by diffusion technique. The method in brief:
(§1)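 Fungi. Disk diffusion: 10⁹ spores (cells)/1 mL inoculum. Incubated 48–72 h at 28–30 °C. Zone around disk measured, with a nystatin control disk. Serial dilution: compounds dissolved in DMSO and diluted into wort agar, then inoculated. Incubated at 30 °C for 24–72 h. MIC recorded.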

Test [2] has as its system Yamadazyma tenuis. Put plainly: Antifungal activity against Candida tenuis VKM Y-70 at 0.5% after 48 to 72 hrs by diffusion technique. The method in brief: as §1
In test [3] the test system is Escherichia coli. As to the kind of experiment: Antibacterial activity against Escherichia coli B-906 at 0.5% after 24 hrs by diffusion technique.
The subject of test [4] is Mycobacterium. As to the kind of experiment: Antibacterial activity against Mycobacterium luteum b-917 at 0.5% after 24 hrs by diffusion technique.
The subject of test [5] is Mycobacterium. Put plainly: Antibacterial activity against Mycobacterium luteum b-917 after 24 to 72 hrs by serial dilution technique.
The subject of test [6] is Escherichia coli. Put plainly: Antibacterial activity against Escherichia coli B-906 after 24 to 72 hrs by serial dilution technique.
Test [7] deals with Escherichia coli. As to the kind of experiment: Antibacterial activity against Escherichia coli B-906 at 0.1% after 24 hrs by diffusion technique.
Test [8] relates to Aspergillus niger. Put plainly: Antifungal activity against Aspergillus niger F-1119 at 0.1% after 48 to 72 hrs by diffusion technique. The method in brief: as §1
The test system of test [9] is Aspergillus niger. As to the kind of experiment: Antifungal activity against Aspergillus niger F-1119 at 0.5% after 48 to 72 hrs by diffusion technique. The method in brief:
as §1

Test [10] relates to Mycobacterium. Put plainly: Antibacterial activity against Mycobacterium luteum b-917 at 0.1% after 24 hrs by diffusion technique.
Test [11] has as its system Staphylococcus aureus. Put plainly: Antibacterial activity against Staphylococcus aureus 209-P at 0.1% after 24 hrs by diffusion technique.
In test [12] the test system is Yamadazyma tenuis. As to the kind of experiment: Antifungal activity against Candida tenuis VKM Y-70 after 24 to 72 hrs by serial dilution technique. The method in brief:
as §1

In test [13] the test system is Aspergillus niger. Put plainly: Antifungal activity against Aspergillus niger F-1119 after 24 to 72 hrs by serial dilution technique. The method in brief:
as §1

Test [14] relates to Staphylococcus aureus. As to the kind of experiment: Antibacterial activity against Staphylococcus aureus 209-P after 24 to 72 hrs by serial dilution technique.
Test [15] relates to Staphylococcus aureus. Put plainly: Antibacterial activity against Staphylococcus aureus 209-P at 0.5% after 24 hrs by diffusion technique.

For `O=C1C2=C(SCCSCCSC3=C(SCCSCCS2)C(=O)c2ccccc2C3=O)C(=O)c2ccccc21`, the “diameter of the inhibition zone (DIZ)” value with Yamadazyma tenuis [1], in the test with Yamadazyma tenuis [2], in the test with Escherichia coli [3], with Mycobacterium [4], in the test with Escherichia coli [7] and with Aspergillus niger [8] was 0 mm throughout. Further, the “diameter of the inhibition zone (DIZ)” value in the test on Aspergillus niger [9], in the test with Mycobacterium [10], in the test on Staphylococcus aureus [11] and in the test on Staphylococcus aureus [15] was 0 mm throughout. The inhibition result with Mycobacterium [5], in the test on Escherichia coli [6], with Aspergillus niger [13] and with Staphylococcus aureus [14] was “inactive” each time. In addition, the MIC (as a rule, the lowest concentration found to suppress growth) against Yamadazyma tenuis [12] is 31.2 µg/mL (≈ 50.6 µM).
Turning to `CCOC1=C(SCc2c(C)cc(C)cc2C)C(=O)c2ccccc2C1=O`, the “diameter of the inhibition zone (DIZ)” value in the test with Yamadazyma tenuis [1], in the test with Yamadazyma tenuis [2], with Escherichia coli [3], in the test on Mycobacterium [4], with Escherichia coli [7] and with Aspergillus niger [8] was 0 mm each time. For the same molecule, the “diameter of the inhibition zone (DIZ)” value in the test with Aspergillus niger [9], in the test with Mycobacterium [10], in the test on Staphylococcus aureus [11] and in the test on Staphylococcus aureus [15] was 0 mm throughout. For the same molecule, the inhibition entry in the test with Mycobacterium [5], in the test with Escherichia coli [6], in the test on Aspergillus niger [13] and in the test with Staphylococcus aureus [14] was “inactive” each time. In addition, the MIC against Yamadazyma tenuis [12] turned out to be 62.5 µg/mL (≈ 171 µM).
On to `Cc1cc(C)c(CSC2=C(SCc3c(C)cc(C)cc3C)C(=O)c3ccccc3C2=O)c(C)c1`, for which the “diameter of the inhibition zone (DIZ)” value in the test on Yamadazyma tenuis [1], with Yamadazyma tenuis [2], in the test with Escherichia coli [3], in the test on Mycobacterium [4], in the test on Escherichia coli [7] and in the test with Aspergillus niger [8] was 0 mm throughout. The “diameter of the inhibition zone (DIZ)” value in the test with Aspergillus niger [9], with Mycobacterium [10], with Staphylococcus aureus [11] and in the test on Staphylococcus aureus [15] was 0 mm each time. Moreover, the inhibition entry in the test with Mycobacterium [5], with Escherichia coli [6], in the test on Aspergillus niger [13] and in the test on Staphylococcus aureus [14] was “inactive” throughout. The MIC with Yamadazyma tenuis [12] was 125 µg/mL (≈ 257 µM).
